How the values were obtained:
[1] = assay type: in vivo, Sprague Dawley rats
Summary of the method: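 Male SD rats (250 ± 20 g), acclimated one week, n = 6 per group, oral single dose. Plasma separated at 4 °C, stored −80 °C, acetonitrile-precipitated with chrysophanol internal standard and diluted with water. Emodin quantified by HPLC-MS/MS, C18 column at 40 °C, triple quadrupole.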

[2] = Equilibrium solubility, shake-flask method; assay type: physicochemical; details: pH 1.2, pH 4.5, pH 6.8, 37 °C
Summary of the method: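 Shake-flask method: excess solid stirred in 5 mL of water or pH 1.2, 4.5 or 6.8 buffer at 37 °C for 72 h. Samples were centrifuged, and the supernatant was assayed directly by HPLC using a modified Chinese Pharmacopoeia method.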

[3] = In vitro powder dissolution in pH 6.8 and pH 7.0 media; assay type: physicochemical
Summary of the method: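 60 mg emodin, or an equivalent amount of cocrystal, added to 900 mL of pH 6.8 or pH 7.0 medium at 37 °C with propeller at 100 rpm. Autosampled 1 mL at 10–720 min (nine points), centrifuged 13,400 rpm for 10 min, supernatant by HPLC. Run in triplicate.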

[4] = ref NIST (National Institute of Standards and Technology, n.d); cited from earlier work
[5] = male, Sprague Dawley, rat, plasma, po, 100 mg/kg

Row | Compound | AUC(0-inf) [1, 5] | AUC(0-t) [1, 5] | Cmax [1, 5] | MRT inf [1, 5] | MRT last [1, 5] | Tmax [1, 5] | half-life [1, 5] | CLz ([1]; rats, oral, EMO 100 mg/kg or equimolar cocrystal, plasma EMO, n = 6) | Solubility in purified water and three other media [2] | Apparent dissolution (detectability) [3] | Sublimation enthalpy [4]
1 | Cc1cc(O)c2c(c1)C(=O)c1cc(O)cc(O)c1C2=O [EMO, Emodin] | 33400 ng·h/mL | 2370 ± 947 ng·h/mL | 274 ± 160 ng/mL | 5.9 ± 5.41 h | 10.3 ± 1.94 h | 11 ± 1.67 h | 4.13 ± 1.97 h | 4 ± 3 mL/h/kg | negligible solubility | undetectability | –
2 | Cc1nc(C)c(C)nc1C [TMP, Tetramethylpyrazine] | – | – | – | – | – | – | – | – | – | – | 22.6 kcal/mol
